Sampled rows, rich in hits. Any-hit rate of the full collection: about 4.5%.
GPR7 antagonist – antagonists of human GPR7 (neuropeptides B/W receptor 1). P48145. GPR7-expressing cells, fluorescence antagonist assay. inhibition, % at 4.4 µM. hit rate 1.1% among 290,000. AID 1861; in the data active = inhibition above about 16%, passing the limit was not always enough;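 note: cells stimulated with the agonist NPW; 0% = agonist with vehicle and 100% = vehicle without agonist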
OX1R antag-1 – human HCRTR1 antagonism; O43613; CHO/OX1R cells, Fluo-8 calcium fluorescence, orexin A; inhibition, % at 5 µM; hit rate 0.43% among 330,000;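 active = inhibition above its plate's threshold, mean inhibition of all tested compounds on the plate plus 3 SD, cut at about 37% in these data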;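 note: 0% = orexin A challenge wells and 100% = SB-334867-A antagonist wells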
Target sequence (O43613 whole entry, looked up): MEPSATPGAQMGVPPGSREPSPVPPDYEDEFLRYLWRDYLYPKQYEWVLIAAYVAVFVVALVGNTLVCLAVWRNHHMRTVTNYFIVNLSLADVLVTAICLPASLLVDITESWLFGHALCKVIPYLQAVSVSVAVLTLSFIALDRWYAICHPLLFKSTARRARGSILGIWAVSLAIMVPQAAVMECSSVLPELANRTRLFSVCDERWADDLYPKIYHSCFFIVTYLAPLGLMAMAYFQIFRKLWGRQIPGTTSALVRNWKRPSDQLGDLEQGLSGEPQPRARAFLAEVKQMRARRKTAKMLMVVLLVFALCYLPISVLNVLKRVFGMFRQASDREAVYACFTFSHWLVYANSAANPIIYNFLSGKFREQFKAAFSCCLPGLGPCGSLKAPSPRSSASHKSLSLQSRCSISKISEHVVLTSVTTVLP
OX1R antag-2 – blocks the human orexin 1 receptor; O43613; OX1R-expressing cells, FRET antagonist read-out; hit rate 1.8% among 330,000; inhibition, % at 6.6 µM; in the data active = inhibition mostly above about 38%, no sharp cut-off; inactive = mostly below about 40%;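 note: 0% = agonist challenge alone and 100% = reference antagonist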
CHO parental Ca – signal in parental CHO cells, OX1R antagonist counter-screen. parental CHO-K1, ATP-induced calcium, Fluo-8 fluorescence. inhibition, % at 5.6 µM. AID 463079. hit rate 0.63% among 330,000;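 active = inhibition above that plate's mean sample inhibition plus 3 SD, cut at about 26% in these data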;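 note: 0% = ATP-challenged DMSO wells and 100% = DMSO wells without ATP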
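Measured by: calcium-sensitive Fluo-8 fluorescence / Test system: CHO parental line / Controls: ATP-challenged DMSO wells low, unchallenged DMSO wells high / Measure: % inhibition / Compound: single nominal dose of 5.6 µM per compound / Replicates: single well per compound, no replicates / Reagent: ATP as calcium-mobilizing challenge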
TAAR1 agonist – agonists of human TAAR1 | Q96RJ0 | CHO RD-HGA16 TAAR1, Fluo-8 calcium fluorescence; vehicle wells 0%, saturating PEA agonist 100% | activation, % at 3 µM | hit rate 0.99% among 360,000 | AID 624467;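 active = activation above the mean activation of all test compounds in the run plus 3 SD, cut at about 38% in these data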
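Test system: RD-HGA16 (CHO) cells co-expressing Gα16 and hTAAR1 | Doses: Single dose, 3 µM | Schedule: 17-24 h seeding, 75 min 37 °C dye, 30 min RT | Evaluation: % activation from peak over basal fluorescence ratio, DMSO-to-PEA scaled | Technique: Kinetic Fluo-8 calcium fluorescence | Benchmarks: Low control DMSO, high control PEA (EC100)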
TAAR1 antag – antagonists of human TAAR1; Q96RJ0; CHO RD-HGA16 TAAR1, Fluo-8 calcium fluorescence, antagonist; inhibition, % at 3 µM; hit rate 1.5% among 360,000; AID 624466;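 active = inhibition above a per-plate cutoff, the mean inhibition of test compounds on that plate plus 3 SD, cut at about 49% in these data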;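 note: 0% = DMSO plus EC80 beta-PEA response and 100% = DMSO alone without agonist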
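Test system: RD-HGA16 CHO cells with stable hTAAR1 and Gα16 / Probe or stimulus: EC80 β-phenethylamine stimulus / Times: seeding 17-24 h prior, 75-min 37 °C, 30-min RT dye loading / Detection: Fluo-8 calcium-sensitive fluorescence / Read-out basis: % inhibition scaled between DMSO and EC80 PEA controls / Repeats: singlicate, one well per test compound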
* = called active by the depositor; . = no result shown; + = active, no number.

SMILES	GPR7 antagonist	OX1R antag-1	OX1R antag-2	CHO parental Ca	TAAR1 agonist	TAAR1 antag
Cc1ccc(S(=O)(=O)/N=C(\N)Nc2nc(C)c3ccc(C)cc3n2)cc1	11.4	-16.3	4.3	-33.5	-1.1	0.0
Clc1ccccc1-c1nnc2n1-c1ccccc1SC2	-10.1	1.1	13.2	-8.8	3.4	-10.8
Cc1ccc(NC2CCCN(C(=O)c3cccs3)C2)cc1C (stereo not drawn)	-4.5	-19.4	33.5	-15.6	6.9	-23.1
Cc1cc(-c2ccc(N=Nc3c(S(=O)(=O)O)cc4cc(S(=O)(=O)O)cc(N)c4c3O)c(C)c2)ccc1N=Nc1c(S(=O)(=O)O)cc2cc(S(=O)(=O)O)cc(N)c2c1O	.	5.3	+	-3.4	.	.
Cc1ccc(S(=O)(=O)c2c(C)nn(C(C)(C)C)c2OC(=O)CC(C)C)cc1	-20.0	-12.1	16.0	31.1*	0.1	-35.6
CCCc1cc(=O)n2[nH]c(C)nc2n1	1.2	-0.5	-0.9	1.2	7.7	1.8
CCOC(=O)C1CCCN(C(=O)c2cc3nc(-c4cccc(OC)c4)cc(C(F)(F)F)n3n2)C1 (stereo not drawn)	-15.9	-18.2	21.1	-7.7	6.0	62.9*
O=C(NCCN1CCN(Cc2ccccc2)CC1)Nc1cc(Cl)cc(Cl)c1	7.7	-14.9	4.6	-2.0	43.6*	22.7
CC(=O)c1sc(Nc2ccccn2)nc1C	4.6	6.7	73.4*	-4.2	16.8	-6.6
COc1ccc(CN(C)C(=O)c2cccc(NC(=O)CC3SC(N4CCCCC4)=NC3=O)c2)c(OC)c1 (stereo not drawn)	.	.	.	.	2.0	20.3
O=[N+]([O-])c1ccc(Oc2ccc(-c3nnco3)cc2)c(Cl)c1	6.7	-6.8	44.5	0.7	-1.4	12.7
O=C(Nc1ccccc1Br)C1CCCN1S(=O)(=O)c1cccc2nsnc12 (stereo not drawn)	-7.7	-0.6	56.3*	-25.1	-1.3	-5.4
OC1(c2ccc(Cl)cc2)CCN(Cc2cn[nH]c2-c2ccc(F)cc2)CC1	0.8	-15.7	-0.6	-19.7	41.4*	-7.2
O=C1OC(c2ccc3ccccc3c2O)(c2ccc3ccccc3c2O)c2ccccc21	.	.	.	.	1.2	-5.9
C=CCN1C(=O)[C@]2(OCCC=C[C@H]2C)c2cc(OC)ccc21	.	.	.	.	3.1	-26.4
COc1ccccc1N1CCN(S(=O)(=O)CCNC(=O)C23CC4CC(CC(C4)C2)C3)CC1	-9.5	-18.9	15.5	-14.5	16.3	57.9*
CCn1c(Cn2nnc(-c3ccccc3)n2)nnc1SCC(=O)Nc1cccc(C)c1C	7.5	5.8	76.7*	-15.3	1.8	-22.1
CCOC(=O)C(CC(=O)c1ccccc1)CC(=O)c1ccccc1	8.0	.	.	.	6.9	4.6
O=C(C#Cc1ccccc1)c1cccc([N+](=O)[O-])c1	-2.3	12.7	17.1	36.3*	1.5	28.0
O=C(CNC(=O)c1ccccc1)NCC(=O)OCC(=O)c1ccc([N+](=O)[O-])cc1	-1.4	-5.4	54.4*	-3.5	5.0	13.1
CC(C)(C)[C@H]1COC(=O)[C@@H](Cc2ccc(F)cc2)CC/C=C/C[C@@H](CC(=O)N[C@@H](CO)Cc2ccccc2)C(=O)N1	.	13.3	19.8	-27.1	18.8	52.0*
CC1COC(=O)C(NNc2ccc(Cl)c(Cl)c2)=N1 (stereo not drawn)	19.0*	1.2	0.7	6.1	23.6	4.7
Cc1ccc(/C=N/Nc2nncn2N)cc1	-10.2	1.1	43.3*	-4.3	-1.8	9.4
CCOC(=O)C1CCCN(C(=O)c2cccc(Cl)c2)CC1 (stereo not drawn)	.	.	.	.	0.5	17.2
O=C(Nc1cccn(Cc2ccc(F)cc2)c1=O)NC1CCCCC1	-6.8	-27.4	30.8	-21.4	39.1*	-8.1
O=C(CNC(=O)c1ccccc1)NCC(=O)OCC(=O)c1ccc(F)cc1	0.1	4.0	6.2	-2.5	0.4	10.0
COc1ccccc1N1CCN(C(=O)c2cc3cc(C)ccc3[nH]2)CC1	-2.4	-18.0	-10.9	-6.5	1.2	-13.7
O=C(NCCNC(=O)c1ccc(-c2cc(Cl)ccc2Cl)o1)c1cnccn1	.	.	.	.	42.8*	45.0

Screening results from PubChem.
